Laboratory results reported in ChEMBL document CHEMBL2321753, “Synthesis and biological evaluation of radioiodinated quinacrine-based derivatives for SPECT imaging of Aβ plaques” (Eur J Med Chem, 2013).
One block for each compound: values may come before it.

Assays:
Pancreas [1] = assay: Biodistribution in ddY mouse pancreas at 0.1 to 0.4 uCi, iv after 10 mins by gamma counting; assay type: ADME, organism-based; conditions: in vivo
Method in brief: (§1)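 [125I]ligand (0.1–0.4 µCi) in 100 µL PBS (pH 7.4) containing 30 µL DMSO, injected into the tail vein of ddY mice (5 weeks, 22–25 g). Mice sacrificed at 2, 10, 30 and 60 min. Organs removed, weighed and gamma-counted. Values are % injected dose per gram, except stomach as % dose per organ. Mean (SD) of 3–6 mice per time point.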

Blood [2] = assay: Biodistribution in ddY mouse blood at 0.1 to 0.4 uCi, iv after 60 mins by gamma counting; assay type: ADME, organism-based; conditions: in vivo, 1 h; method in brief: as §1
Brain [3] = assay: Biodistribution in ddY mouse brain at 0.1 to 0.4 uCi, iv after 2 mins by gamma counting; assay type: ADME, organism-based; conditions: in vivo; method in brief: as §1
Spleen [4] = assay: Biodistribution in ddY mouse spleen at 0.1 to 0.4 uCi, iv after 30 mins by gamma counting; assay type: ADME, organism-based; conditions: in vivo, 0.5 h; method in brief: as §1
Spleen [5] = assay: Biodistribution in ddY mouse spleen at 0.1 to 0.4 uCi, iv after 10 mins by gamma counting; assay type: ADME, organism-based; conditions: in vivo; method in brief: as §1
Brain [6] = assay: Biodistribution in ddY mouse brain at 0.1 to 0.4 uCi, iv after 30 mins by gamma counting; assay type: ADME, organism-based; conditions: in vivo, 0.5 h; method in brief: as §1
Stomach [7] = assay: Biodistribution in ddY mouse stomach assessed per organ at 0.1 to 0.4 uCi, iv after 60 mins by gamma counting; assay type: ADME, organism-based; conditions: in vivo, 1 h; method in brief: as §1
Kidney [8] = assay: Biodistribution in ddY mouse kidney at 0.1 to 0.4 uCi, iv after 60 mins by gamma counting; assay type: ADME, organism-based; conditions: in vivo, 1 h; method in brief: as §1
Lung [9] = assay: Biodistribution in ddY mouse lung at 0.1 to 0.4 uCi, iv after 2 mins by gamma counting; assay type: ADME, organism-based; conditions: in vivo; method in brief: as §1
Pancreas [10] = assay: Biodistribution in ddY mouse pancreas at 0.1 to 0.4 uCi, iv after 60 mins by gamma counting; assay type: ADME, organism-based; conditions: in vivo, 1 h; method in brief: as §1
Heart [11] = assay: Biodistribution in ddY mouse heart at 0.1 to 0.4 uCi, iv after 2 mins by gamma counting; assay type: ADME, organism-based; conditions: in vivo; method in brief: as §1
Brain [12] = assay: Biodistribution in ddY mouse brain at 0.1 to 0.4 uCi, iv after 10 mins by gamma counting; assay type: ADME, organism-based; conditions: in vivo; method in brief: as §1
Intestine [13] = assay: Biodistribution in ddY mouse intestine at 0.1 to 0.4 uCi, iv after 2 mins by gamma counting; assay type: ADME, organism-based; conditions: in vivo; method in brief: as §1
Spleen [14] = assay: Biodistribution in ddY mouse spleen at 0.1 to 0.4 uCi, iv after 2 mins by gamma counting; assay type: ADME, organism-based; conditions: in vivo; method in brief: as §1
Intestine [15] = assay: Biodistribution in ddY mouse intestine at 0.1 to 0.4 uCi, iv after 60 mins by gamma counting; assay type: ADME, organism-based; conditions: in vivo, 1 h; method in brief: as §1
[16] = n-octanol-sodium phosphate buffer partition co-efficient, log D of the compound at pH 7.4 by shake flask method; assay type: physicochemical
Method in brief: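 Shake-flask partition between n-octanol and sodium phosphate buffer, pH 7.4, shaken 10 min at room temperature, then centrifuged. Weighed 0.5 mL samples of each layer counted. log D from the ratio of cpm per gram of octanol to cpm per gram of buffer; n = 3.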

Blood [17] = assay: Biodistribution in ddY mouse blood at 0.1 to 0.4 uCi, iv after 10 mins by gamma counting; assay type: ADME, organism-based; conditions: in vivo; method in brief: as §1
Intestine [18] = assay: Biodistribution in ddY mouse intestine at 0.1 to 0.4 uCi, iv after 10 mins by gamma counting; assay type: ADME, organism-based; conditions: in vivo; method in brief: as §1
Stomach [19] = assay: Biodistribution in ddY mouse stomach assessed per organ at 0.1 to 0.4 uCi, iv after 10 mins by gamma counting; assay type: ADME, organism-based; conditions: in vivo; method in brief: as §1
Lung [20] = assay: Biodistribution in ddY mouse lung at 0.1 to 0.4 uCi, iv after 30 mins by gamma counting; assay type: ADME, organism-based; conditions: in vivo, 0.5 h; method in brief: as §1
Intestine [21] = assay: Biodistribution in ddY mouse intestine at 0.1 to 0.4 uCi, iv after 30 mins by gamma counting; assay type: ADME, organism-based; conditions: in vivo, 0.5 h; method in brief: as §1
Brain [22] = assay: Biodistribution in ddY mouse brain at 0.1 to 0.4 uCi, iv after 60 mins by gamma counting; assay type: ADME, organism-based; conditions: in vivo, 1 h; method in brief: as §1
Liver [23] = assay: Biodistribution in ddY mouse liver at 0.1 to 0.4 uCi, iv after 10 mins by gamma counting; assay type: ADME, organism-based; conditions: in vivo; method in brief: as §1
Spleen [24] = assay: Biodistribution in ddY mouse spleen at 0.1 to 0.4 uCi, iv after 60 mins by gamma counting; assay type: ADME, organism-based; conditions: in vivo, 1 h; method in brief: as §1
Blood [25] = assay: Biodistribution in ddY mouse blood at 0.1 to 0.4 uCi, iv after 30 mins by gamma counting; assay type: ADME, organism-based; conditions: in vivo, 0.5 h; method in brief: as §1
Lung [26] = assay: Biodistribution in ddY mouse lung at 0.1 to 0.4 uCi, iv after 10 mins by gamma counting; assay type: ADME, organism-based; conditions: in vivo; method in brief: as §1
Kidney [27] = assay: Biodistribution in ddY mouse kidney at 0.1 to 0.4 uCi, iv after 10 mins by gamma counting; assay type: ADME, organism-based; conditions: in vivo; method in brief: as §1
Heart [28] = assay: Biodistribution in ddY mouse heart at 0.1 to 0.4 uCi, iv after 30 mins by gamma counting; assay type: ADME, organism-based; conditions: in vivo, 0.5 h; method in brief: as §1
Lung [29] = assay: Biodistribution in ddY mouse lung at 0.1 to 0.4 uCi, iv after 60 mins by gamma counting; assay type: ADME, organism-based; conditions: in vivo, 1 h; method in brief: as §1
Kidney [30] = assay: Biodistribution in ddY mouse kidney at 0.1 to 0.4 uCi, iv after 30 mins by gamma counting; assay type: ADME, organism-based; conditions: in vivo, 0.5 h; method in brief: as §1
Pancreas [31] = assay: Biodistribution in ddY mouse pancreas at 0.1 to 0.4 uCi, iv after 30 mins by gamma counting; assay type: ADME, organism-based; conditions: in vivo, 0.5 h; method in brief: as §1
Kidney [32] = assay: Biodistribution in ddY mouse kidney at 0.1 to 0.4 uCi, iv after 2 mins by gamma counting; assay type: ADME, organism-based; conditions: in vivo; method in brief: as §1
Stomach [33] = assay: Biodistribution in ddY mouse stomach assessed per organ at 0.1 to 0.4 uCi, iv after 2 mins by gamma counting; assay type: ADME, organism-based; conditions: in vivo; method in brief: as §1
Pancreas [34] = assay: Biodistribution in ddY mouse pancreas at 0.1 to 0.4 uCi, iv after 2 mins by gamma counting; assay type: ADME, organism-based; conditions: in vivo; method in brief: as §1
Blood [35] = assay: Biodistribution in ddY mouse blood at 0.1 to 0.4 uCi, iv after 2 mins by gamma counting; assay type: ADME, organism-based; conditions: in vivo; method in brief: as §1
Liver [36] = assay: Biodistribution in ddY mouse liver at 0.1 to 0.4 uCi, iv after 60 mins by gamma counting; assay type: ADME, organism-based; conditions: in vivo, 1 h; method in brief: as §1
Stomach [37] = assay: Biodistribution in ddY mouse stomach assessed per organ at 0.1 to 0.4 uCi, iv after 30 mins by gamma counting; assay type: ADME, organism-based; conditions: in vivo, 0.5 h; method in brief: as §1
Heart [38] = assay: Biodistribution in ddY mouse heart at 0.1 to 0.4 uCi, iv after 10 mins by gamma counting; assay type: ADME, organism-based; conditions: in vivo; method in brief: as §1
Liver [39] = assay: Biodistribution in ddY mouse liver at 0.1 to 0.4 uCi, iv after 2 mins by gamma counting; assay type: ADME, organism-based; conditions: in vivo; method in brief: as §1
Liver [40] = assay: Biodistribution in ddY mouse liver at 0.1 to 0.4 uCi, iv after 30 mins by gamma counting; assay type: ADME, organism-based; conditions: in vivo, 0.5 h; method in brief: as §1
Heart [41] = assay: Biodistribution in ddY mouse heart at 0.1 to 0.4 uCi, iv after 60 mins by gamma counting; assay type: ADME, organism-based; conditions: in vivo, 1 h; method in brief: as §1
[42] = target: Amyloid-beta precursor protein (Homo sapiens, UniProt P05067); assay: Displacement of [125I]IMPY from amyloid beta (1 to 42) (unknown origin) after 3 hrs by gamma counting
Chain of Amyloid-beta precursor protein (P05067 whole entry): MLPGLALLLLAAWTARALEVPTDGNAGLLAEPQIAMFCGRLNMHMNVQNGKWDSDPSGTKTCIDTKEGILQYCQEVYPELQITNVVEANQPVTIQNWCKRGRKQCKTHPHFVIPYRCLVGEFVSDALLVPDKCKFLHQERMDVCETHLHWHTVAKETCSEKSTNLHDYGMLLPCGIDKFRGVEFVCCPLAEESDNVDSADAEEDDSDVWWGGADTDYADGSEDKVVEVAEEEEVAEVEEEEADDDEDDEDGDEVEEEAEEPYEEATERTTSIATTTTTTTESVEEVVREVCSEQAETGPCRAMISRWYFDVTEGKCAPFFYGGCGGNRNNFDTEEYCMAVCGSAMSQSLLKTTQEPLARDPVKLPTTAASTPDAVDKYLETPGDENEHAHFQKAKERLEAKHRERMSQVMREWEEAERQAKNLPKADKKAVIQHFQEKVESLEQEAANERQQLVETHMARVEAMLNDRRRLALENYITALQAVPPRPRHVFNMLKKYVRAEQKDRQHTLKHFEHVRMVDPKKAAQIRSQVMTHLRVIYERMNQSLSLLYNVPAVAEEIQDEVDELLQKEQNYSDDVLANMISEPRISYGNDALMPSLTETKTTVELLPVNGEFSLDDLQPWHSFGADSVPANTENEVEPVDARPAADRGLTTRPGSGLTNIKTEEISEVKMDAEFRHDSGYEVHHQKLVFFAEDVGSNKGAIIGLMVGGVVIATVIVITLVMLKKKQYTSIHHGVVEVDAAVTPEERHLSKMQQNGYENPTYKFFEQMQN
Method in brief: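 Filtered through GF/B filters and bound radioactivity gamma-counted. IC50 from displacement curves of three independent experiments; Ki calculated with the Cheng–Prusoff equation.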

- Drug uptake (Pancreas [1]): 6.5 % ID/g
- Drug uptake (Blood [2]): 0.64 % ID/g
- Drug uptake (Brain [3]): 0.33 % ID/g
- Drug uptake (Spleen [4]): 14.49 % ID/g
- Drug uptake (Spleen [5]): 9.65 % ID/g
- Drug uptake (Brain [6]): 0.28 % ID/g
- Drug uptake (Stomach [7]): 1.4 %ID
- Drug uptake (Kidney [8]): 16.34 % ID/g
- Drug uptake (Lung [9]): 79.34 % ID/g
- Drug uptake (Pancreas [10]): 9.81 % ID/g
- Drug uptake (Heart [11]): 16.28 % ID/g
- Drug uptake (Brain [12]): 0.26 % ID/g
- Drug uptake (Intestine [13]): 2.22 % ID/g
- Drug uptake (Spleen [14]): 6.94 % ID/g
- Drug uptake (Intestine [15]): 6.5 % ID/g
- logD [16]: 2.19
- Drug uptake (Blood [17]): 1.97 % ID/g
- Drug uptake (Intestine [18]): 3.13 % ID/g
- Drug uptake (Stomach [19]): 2.18 %ID
- Drug uptake (Lung [20]): 46.47 % ID/g
- Drug uptake (Intestine [21]): 5.33 % ID/g
- Drug uptake (Brain [22]): 0.23 % ID/g
- Drug uptake (Liver [23]): 11.77 % ID/g
- Drug uptake (Spleen [24]): 11.22 % ID/g
- Drug uptake (Blood [25]): 1.26 % ID/g
- Drug uptake (Lung [26]): 57.02 % ID/g
- Drug uptake (Kidney [27]): 18.16 % ID/g
- Drug uptake (Heart [28]): 9.08 % ID/g
- Drug uptake (Lung [29]): 21.84 % ID/g
- Drug uptake (Kidney [30]): 21.56 % ID/g
- Drug uptake (Pancreas [31]): 7.85 % ID/g
- Drug uptake (Kidney [32]): 16.71 % ID/g
- Drug uptake (Stomach [33]): 1.37 %ID
- Drug uptake (Pancreas [34]): 5.21 % ID/g
- Drug uptake (Blood [35]): 4.76 % ID/g
- Drug uptake (Liver [36]): 12.55 % ID/g
- Drug uptake (Stomach [37]): 2.21 %ID
- Drug uptake (Heart [38]): 11.2 % ID/g
- Drug uptake (Liver [39]): 10.85 % ID/g
- Drug uptake (Liver [40]): 16.43 % ID/g
- Drug uptake (Heart [41]): 4.33 % ID/g
Structure (SMILES): COc1ccc2nc3cc([125I])ccc3c(N(C)C)c2c1

- Ki [42]: 0.121 µM
Structure (SMILES): COc1ccc2nc3cc(I)ccc3c(N(C)C)c2c1

- Ki [42]: 0.03 µM
Structure (SMILES): COc1c2ccc(I)cc2nc2ccc(N(C)C)cc12

- Ki [42]: > 10 µM
Structure (SMILES): COc1c2ccccc2nc2cc(I)ccc12
